# Assays:
# [1] = system: insulin-deficient diabetes induced by a single high dose of streptozotocin in male and female mice; conditions: single high dose of STZ; cited from earlier work
# human islets [2] = experiment: RPPA protein expression with gene ontology enrichment; assay type: cell-based; conditions: for GO pathways with downregulated proteins / GO pathways with upregulated proteins: adjusted p value < 0.01
# Summary of the method: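 Islets from 3 male human donors, cultured overnight at 37°C in phenol-red-free RPMI (11 mM glucose, 10% charcoal-stripped FBS). […] Lysates serially diluted twofold (5 dilutions), arrayed on nitrocellulose, probed with 485 antibodies via tyramide amplification and DAB; expression normalized.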
# [3] = system: MLD-STZ-induced diabetes in male C57BL6 mice; experiment: MLD-STZ-induced diabetes, wild-type mice; assay type: in vivo, mouse
# ERE-GFP MIN6 cells = experiment: ERE-GFP reporter activation, flow cytometry; assay type: cell-based, mouse
# Summary of the method: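 MIN6 cells were stably transduced with a lentiviral 4×ERE-driven GFP reporter and selected with puromycin (2 μg/mL). They were kept in phenol-free DMEM with 10% charcoal-stripped FBS for 7 days before and during assays. Test compounds were given overnight at 10−8 M, or in time courses at 10 nM (1 min) or 100 nM (1, 15, 60, 120 min). Percent GFP-positive cells were scored by flow cytometry, gated on vehicle-treated cells.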
# human islets [4] = experiment: RPPA phosphoproteins with Ingenuity Pathway Analysis; assay type: cell-based; conditions: for annotations predicting pathway activation (Z score > 2) / pathways predicting inhibition (Z score < −2): 10^−8 M, 5 min, N = 3 male donors; for most represented biological function: 5 min stimulation (Fig S5)
# Summary of the method: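 Islets came from three male human donors and were cultured overnight at 37°C in phenol-red-free RPMI (11 mM glucose, 10% charcoal-stripped FBS). They were treated with test compounds at 10−8 M for 5 min, 30 min or 18 h, against untreated islets. Lysates were twofold serially diluted (5 dilutions), arrayed on slides and probed with 485 antibodies using tyramide amplification and DAB detection. Pathway changes were analysed with IPA Downstream Effects Analysis.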
# GLP-1R = conditions: target β cells; cited from earlier work
Molecule,prevention of insulin-deficient diabetes [1],protein expression (human islets [2]; 5 and 30 min),GO pathways with downregulated proteins (human islets [2]; 18 h),GO pathways with upregulated proteins (human islets [2]; 18 h),"protein expression (human islets [2]; 18 h, compared to GLP-1- and GLP1-E2-treated islets)","index of β cell function (insulin/glucose) ([3]; male C57BL6 mice, 120 μg/kg/day, day 13, vs other treatments)","hyperglycemia ([3]; male C57BL6 mice, 120 μg/kg/day, vs other treatments, n = 10)","increase in percentage of ERE-activated MIN6 cells (ERE-GFP MIN6 cells; 24 h exposure (text; overnight in legend), 10^−8 M (Fig 2D, 2E)) [fold]",ERE activation with ER antagonist fulvestrant (ERE-GFP MIN6 cells; E2 after pretreatment with fulvestrant),"increase in percentage of ERE-activated MIN6 cells (ERE-GFP MIN6 cells; E2 alone 1 min, 10 nM (Fig 2F, 2G)) [fold]",time to reach the nucleus and activate EREs (ERE-GFP MIN6 cells; MIN6 cells) [min],"level of phosphoproteins and related total proteins (human islets [4]; 5 and 30 min, vs GLP-1 or GLP1-E2)",annotations predicting pathway activation (Z score > 2) (human islets [4]),pathways predicting inhibition (Z score < −2) (human islets [4]),most represented biological function (human islets [4]),"level of phosphoproteins (human islets [4]; 18 h, vs GLP-1 or GLP1-E2)","antidiabetic efficacy at dose ten times lower ([3]; mice, dose ten times lower (12 μg/kg))",clathrin-mediated endocytosis of GLP-1R (GLP-1R)
"C[C@]12CC[C@@H]3c4ccc(O)cc4CC[C@H]3[C@@H]1CC[C@@H]2O [E2, 17β-Estradiol]",prevents insulin-deficient diabetes,heightened protein expression at 5 and 30 min,"downregulated multiple proteins enriched in pathways involved in apoptosis and inflammation, protein phosphorylation, transcription, and Akt/PI3-kinase",upregulated few proteins enriched in pathways involved in proliferation and response to estrogen,decreased protein expression level at 18 h,maintenance of the index of β cell function,decrease in hyperglycemia,4.7,reversed by pretreatment with the ER antagonist fulvestrant,6.1,≤ 1,heightened level of phosphoproteins and related total proteins at 5 and 30 min,related to cell viability and survival,"related to cell death, apoptosis, or necrosis",Cell Death & Survival,decreased in phosphoproteins at 18 h,–,–
glucagon-like peptide-1 [GLP-1],–,–,"downregulated multiple proteins enriched in pathways involved in apoptosis, cytokine and oxidative stress-related inflammation, protein phosphorylation, Akt/PI3-kinase, and cell cycle",upregulated few proteins enriched in pathways involved in response to cytokines and glycolysis,–,–,–,–,–,–,–,–,related to cell viability and survival,"related to cell death, apoptosis, or necrosis",Cell Death & Survival,–,not efficient in mice,"promotes ligand-activated, clathrin-mediated endocytosis of GLP-1R"
